Drawing on ChEMBL document CHEMBL4513216, “Probing the Open Global Health Chemical Diversity Library for Multistage-Active Starting Points for Next-Generation Antimalarials” (ACS Infect Dis, 2020), this text covers cytotoxicity for 97 compounds.

The structures appear in SMILES notation.

A short description of this data set: Toxicity liver stage against HepG2, at 10uM. The format is cell-based. Set-up: test concentration 10 uM, cell line HepG2-A16-CD81EGFP. Conditions: human, HepG2-A16-CD81EGFP cells; read-out: INHIBITION
In outline: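 Uninfected HepG2-A16-CD81EGFP cells, 3 × 10^3 per well, 1536-well, plated on prespotted compound at 10 μM final, parasite-free screening media added to match infected plates; puromycin 10 μM positive, DMSO 0.5% negative; run in parallel with 48 h PbLuc assay at 37 °C, 5% CO2; viability by CellTiter-Glo luminescence, normalized to controls.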
In the case of `Cc1ccnc(NC(=O)c2ccc(Br)o2)c1`, the cytotoxicity at 10 µM is -10.5%.

Regarding `COCC(=O)Nc1ccc(-c2noc([C@@H]3CCCN3)n2)cn1`, the cytotoxicity at 10 µM is -1.16%.

With `O=C1NC[C@H]2CN(Cc3nccs3)CCN12`, the cytotoxicity at 10 µM was -4.9%.

Regarding `COCCn1cc(CC(=O)Nc2nc3c(s2)CCC3)c2ccccc21`, the cytotoxicity at 10 µM was found to be 32.8%.

Consider `COC(=O)c1ccc(C(=O)NCC(O)c2cccn2C)cc1` (configuration not stated), for which the cytotoxicity at 10 µM was -3.84%.

With `COc1ccc(C[C@H]2CNCC[C@@H]2OCC2CC2)cc1`, the cytotoxicity at 10 µM is -1.24%.

For `c1nc2n(c1CN1CCOCC1)CCN(C1CCOC1)CC2` (configuration not stated), the cytotoxicity at 10 µM was -136%.

As to `COCC(=O)N1CCc2nc(C(=O)Nc3cccnc3)sc2CC1`, the cytotoxicity at 10 µM was found to be 7.98%.

As for `Cc1ccoc1C(=O)N1CCc2ncnc(-c3cnn(C)c3)c2CC1`, the cytotoxicity at 10 µM was found to be 16.9%.

As for `Cn1cc(-c2cnc(N3CCOCC3)nc2)cc1C(=O)N1CCCC1`, the cytotoxicity at 10 µM was -10.6%.

For `Cc1cccc(C(=O)Oc2cc(=O)n3cccc(C)c3n2)c1`, the cytotoxicity at 10 µM was determined as 1.11%.

With `COCCNC(=O)Cn1c(-c2ccco2)cc2cccnc21`, the cytotoxicity at 10 µM was -5.09%.

With `Nc1nccnc1C1CN(C(=O)COc2cccnc2)CCO1` (configuration not stated), the cytotoxicity at 10 µM is -1.83%.

As for `COCCNc1nnc(-c2ccccn2)s1`, the cytotoxicity at 10 µM was determined as 6.1%.

In the case of `Clc1ccc(CN(CCN2CCOCC2)Cc2cccnc2)c(Cl)c1`, the cytotoxicity at 10 µM is -4.25%.

As to `Cc1cc(C)n(CCCC(=O)N2CCc3ncc(Cl)cc3C2)n1`, the cytotoxicity at 10 µM was -25.3%.

As to `CN(CC1(O)CCCN(c2ccccn2)C1)C(=O)CC1CCOCC1` (configuration not stated), the cytotoxicity at 10 µM was -5.44%.

On to `CC1(C)COCCN1C(=O)CCc1nc(-c2ccc(Cl)cc2)no1`, for which the cytotoxicity at 10 µM stood at 25.4%.

Regarding `O=C(CNc1nc(C2CC2)ns1)N1CCc2sccc2C1`, the cytotoxicity at 10 µM came out at 17.3%.

Take `O=C(Nc1ccc(-c2ccccc2)cn1)C1CCN(C(=O)C2CC2)CC1`: the cytotoxicity at 10 µM was -14.8%.

`Cc1nc(CN2CCN(c3ccc(Cl)cn3)CC2)no1`: the cytotoxicity at 10 µM was determined as 1.3%.

Take `Cc1ncncc1C(=O)N1CCCN(Cc2nccn2C(C)C)CC1`: the cytotoxicity at 10 µM is 5.79%.

For the compound `CCN(Cc1ccco1)C(=O)C1=NN(c2ccccc2)C(=O)CN1`, the cytotoxicity at 10 µM was 6.35%.

Take `CCN(CC(C)C#N)C(=O)CNc1ccc(F)c(C)c1` (configuration not stated): the cytotoxicity at 10 µM was found to be 17.5%.

For `C=C(C)CN(CC)C(=O)c1cc(F)ccc1NS(C)(=O)=O`, the cytotoxicity at 10 µM is -2.12%.

On to `COCCN(CCOC)C(=O)c1ccn(-c2ccccc2Cl)n1`, for which the cytotoxicity at 10 µM was -1.59%.

For the compound `CCOC(=O)N(C)C1CCN(Cc2ccsc2)CC1`, the cytotoxicity at 10 µM is -0.572%.

On to `CCn1ccnc1CN1CCN(c2ncnc3ccsc23)CC1`, for which the cytotoxicity at 10 µM amounted to 5.39%.

`CC(NC(=O)NCc1cccc(CN2CCCC2)c1)c1nccs1` (configuration not stated): the cytotoxicity at 10 µM was -7.43%.

Take `COc1ncccc1CNC(=O)c1c[nH]c(=O)c(Br)c1`: the cytotoxicity at 10 µM was -2.62%.

With `Cc1noc(-c2cccnc2N2CCOC(C)(c3cnn(C)c3)C2)n1` (configuration not stated), the cytotoxicity at 10 µM came out at 4.08%.

As for `O=C(N1CCN(CCO)CC1)C1(O)Cc2ccccc2C1`, the cytotoxicity at 10 µM was -2.92%.

`Cc1nn(C)c(N2CCCN(C)CC2)c1CNC(=O)CC1CCCC1`: the cytotoxicity at 10 µM was -7.43%.

Take `Cc1nonc1NC(=O)C1SCCc2sccc21` (configuration not stated): the cytotoxicity at 10 µM is -2.82%.

For the compound `CC(C)(C)OC(=O)NCC1CCCCN1Cc1cccc(C(N)=O)c1` (configuration not stated), the cytotoxicity at 10 µM is -2.27%.

For `CN(CC(=O)Nc1cc(-c2cc(Cl)cc(Cl)c2)[nH]n1)S(C)(=O)=O`, the cytotoxicity at 10 µM was 6.72%.

`C1CN(c2nc(C3CC3)ns2)CCS1`: the cytotoxicity at 10 µM is -11.6%.

Consider `COc1ccc2cc(CN(C)C(C)c3nc(C(C)(C)C)no3)ccc2c1` (configuration not stated), for which the cytotoxicity at 10 µM stood at 1.44%.

On to `CC(C)c1nnc2n1CCN(C(=O)c1ccc(OCC3CC3)nc1)C2`, for which the cytotoxicity at 10 µM is -0.556%.

For `Cc1csc(C2CCCCN2C(=O)Cn2cncn2)n1` (configuration not stated), the cytotoxicity at 10 µM was -0.0679%.

Regarding `Cc1cccn2cc(CN3CCCC(c4noc(C5CC5)n4)C3)nc12` (configuration not stated), the cytotoxicity at 10 µM stood at 2.29%.

Regarding `CS(=O)(=O)NCC1CCCCN1C(=O)c1ccc(Br)s1` (configuration not stated), the cytotoxicity at 10 µM amounted to 1.58%.

For `CNC(=O)NC(C)c1nc(-c2ccccc2)c[nH]1` (configuration not stated), the cytotoxicity at 10 µM was 0.995%.

In the case of `CC(C)CC(C(=O)N(C)Cc1ncnn1C)N1CCCCC1=O` (configuration not stated), the cytotoxicity at 10 µM is -0.159%.

In the case of `O=c1[nH]nc(CNc2ncc(Br)cn2)[nH]1`, the cytotoxicity at 10 µM was -5.12%.

Take `CC(=O)Nc1ccc(CNc2ccn(Cc3ccccc3)n2)cc1`: the cytotoxicity at 10 µM came to 10.1%.

`CC(=O)c1cc(C(=O)NC2(c3ccccc3)CCC2)n(C)c1`: the cytotoxicity at 10 µM was -11.7%.

`NC(=O)N1CCCN(C(=O)Nc2cc(-n3cccc3)ccc2F)CC1`: the cytotoxicity at 10 µM was -2.09%.

`CCC(C)NC(=O)CS(=O)(=O)Cc1cc(C)ccc1C` (configuration not stated): the cytotoxicity at 10 µM was -3.06%.

As for `CC(=O)N(C)Cc1cccc(NC(=O)N(C)Cc2nccs2)c1`, the cytotoxicity at 10 µM was -6.77%.

As to `CN1CC(C(=O)NCCc2ccc(F)c(Br)c2)CC1=O` (configuration not stated), the cytotoxicity at 10 µM amounted to 3.57%.

On to `CCCn1ccc2cc(NC(=O)NCCn3cnnc3CC)ccc21`, for which the cytotoxicity at 10 µM worked out at 2.47%.

`COc1ccc(CCC2CCCN(C(=O)CCc3cc(O)no3)C2)cc1` (configuration not stated): the cytotoxicity at 10 µM is -3.66%.

With `O=C(CN1C(=O)CCNC1=O)N1CCOC(c2ccc(Cl)c(Cl)c2)C1` (configuration not stated), the cytotoxicity at 10 µM was 6.28%.

Consider `Cc1cc(C)c(-n2cc(CCO)cn2)cc1C`, for which the cytotoxicity at 10 µM is 0.334%.

For `COc1ccccc1[C@@H]1CN(Cc2c(C)noc2C)C[C@H]1C(=O)O`, the cytotoxicity at 10 µM was -9.94%.

For the compound `Clc1cc(NCc2ccncc2)nc2[nH]ccc12`, the cytotoxicity at 10 µM turned out to be 6.58%.

As to `CC(C)N1CCCC(C(=O)NCc2noc(Cc3ccccc3)n2)C1` (configuration not stated), the cytotoxicity at 10 µM was -1.49%.

For the compound `CN(Cc1cnccn1)CC1CCOc2ccccc2C1` (configuration not stated), the cytotoxicity at 10 µM is -3.75%.

Regarding `c1ccc2sc(N3CCCC4(CCOC4)C3)nc2c1` (configuration not stated), the cytotoxicity at 10 µM is -5.08%.

As to `Cc1ccccc1[C@@H]1CN(CCCS(=O)(=O)N(C)C)C[C@H]1C(=O)O`, the cytotoxicity at 10 µM is -5.51%.

In the case of `COc1ccccc1CN1C(=O)O[C@@H]2CN(Cc3cccc(C)n3)C[C@@H]21`, the cytotoxicity at 10 µM is 2.64%.

Turning to `Cc1nccc(-c2ccccc2)c1C(=O)N1CCC2(CC(=O)NC2=O)C1` (configuration not stated), the cytotoxicity at 10 µM was -2.12%.

In the case of `Cc1n[nH]c(C)c1CC(=O)N1CCCN(C)C2(CCN(C)CC2)C1`, the cytotoxicity at 10 µM was 11.7%.

Consider `COc1ccc(OCc2nc(C(=O)N3CCC(NC(C)=O)C3)co2)cc1` (configuration not stated), for which the cytotoxicity at 10 µM is -1.21%.

Turning to `CN(Cc1noc2c1CCCC2)C(=O)CN1C(=O)COc2ccccc21`, the cytotoxicity at 10 µM was -55.1%.

Turning to `O=C(O)C1(O)CCN(c2ccnc3c(C(F)(F)F)cccc23)CC1`, the cytotoxicity at 10 µM stood at 5.56%.

For the compound `COc1ccc([C@@H]2CN(c3cc(C(=O)O)ccn3)C[C@H]2N(C)C)cc1`, the cytotoxicity at 10 µM was determined as 10.3%.

`CCC1c2cccn2CCN1C(=O)c1ccno1` (configuration not stated): the cytotoxicity at 10 µM is -8.58%.

For `Cc1ccccc1CN(C)C(=O)CN1CCCC(Cn2cncn2)C1` (configuration not stated), the cytotoxicity at 10 µM is -2.87%.

For `CCOCCN1CCN(CCCS(C)(=O)=O)CC1C` (configuration not stated), the cytotoxicity at 10 µM was -4.14%.

As to `Cc1cc(CN(C)CC(c2cccs2)N2CCOCC2)on1` (configuration not stated), the cytotoxicity at 10 µM was 0.049%.

With `CN(Cc1ccccc1C#N)C1CCN(CCc2ccccn2)CC1`, the cytotoxicity at 10 µM is -6.55%.

With `Cc1nc(C)n(CC2CCCN(Cc3ccc4c(c3)OCCO4)C2)n1` (configuration not stated), the cytotoxicity at 10 µM was -18.9%.

For the compound `O=C(NCc1nn(-c2ccccc2)c2c1CCC2)N1CCCC(O)C1` (configuration not stated), the cytotoxicity at 10 µM is -10.2%.

Take `COC(=O)c1cc(C(=O)N2CCOC(C)(C)C2)n(-c2ccccc2)n1`: the cytotoxicity at 10 µM was -2.81%.

Take `Cc1cnn(CCNCc2nc(-c3ccccn3)no2)c1`: the cytotoxicity at 10 µM is -8%.

In the case of `Cn1c(CN2CCCC(c3noc(C4CC4)n3)C2)cc(=O)n(C)c1=O` (configuration not stated), the cytotoxicity at 10 µM was -11.2%.

For the compound `CC(C)c1ccc(OCC(=O)N2CCOCC2c2ncon2)cc1` (configuration not stated), the cytotoxicity at 10 µM is -9.01%.

Take `O=C(NCCOC1CCCC1)c1ccc(-c2ccco2)[nH]c1=O`: the cytotoxicity at 10 µM is -20%.

In the case of `Cc1ccc(S(=O)(=O)NCc2cccc(C(=O)N3CCCC3)c2)cc1F`, the cytotoxicity at 10 µM was -14.5%.

For the compound `COc1cccc(COCC(=O)N2CCCC2Cn2cccn2)c1` (configuration not stated), the cytotoxicity at 10 µM was -0.153%.

In the case of `c1ccc2oc(CN3CCOC(Cn4cccn4)C3)nc2c1` (configuration not stated), the cytotoxicity at 10 µM was -18.2%.

`CNC(=O)[C@@H](c1ccccc1F)N1CCC[C@H]1C(=O)NC1CCCC1`: the cytotoxicity at 10 µM stood at 0.344%.

For `CC(C)OCCCN(Cc1cnn(C)c1)Cc1ccccn1`, the cytotoxicity at 10 µM was 1.24%.

Turning to `O=S(=O)(C1CC1)N1CCn2cc(CNc3ccccn3)nc2C1`, the cytotoxicity at 10 µM was found to be 8.04%.

Take `O=C(NCc1cccnc1)C1=NOC2(CCN(C(=O)N3CCCC3)C2)C1` (configuration not stated): the cytotoxicity at 10 µM was -4.8%.

With `c1cncc(-c2ncnc3c2CCN(Cc2cccs2)CC3)c1`, the cytotoxicity at 10 µM was found to be 19.9%.

For `Cc1cnc(N2CCCC3(CCN(Cc4csc(C)n4)C3=O)C2)nc1` (configuration not stated), the cytotoxicity at 10 µM is -5.15%.

For the compound `COCCN1CCO[C@H]2CN(C(=O)c3ccncc3F)C[C@H]21`, the cytotoxicity at 10 µM was -141%.

Regarding `CCc1ncnc2c1CCN(C(=O)c1ccncc1F)CC2`, the cytotoxicity at 10 µM was -88.5%.

`O=C(NCc1cccs1)[C@H]1CC[C@@H]2[C@@H](CCN2c2ncccn2)O1`: the cytotoxicity at 10 µM was -24.2%.

Consider `CN(C)C1COC2(CCN(Cc3ccc4c(c3)OCO4)CC2)C1` (configuration not stated), for which the cytotoxicity at 10 µM is -5.19%.

`O=C1N(c2cccnc2)CCC12CCCN(Cc1cccnc1)C2` (configuration not stated): the cytotoxicity at 10 µM was found to be 0.951%.

Regarding `Cc1ncsc1CN1C[C@@H]2COC[C@]2(CNC(=O)c2ccccc2)C1`, the cytotoxicity at 10 µM is -2.39%.

Consider `COCC1CC2(CCN(Cc3nccn3C)CC2)CN1c1ncccn1` (configuration not stated), for which the cytotoxicity at 10 µM was 5.1%.

Take `Cc1cccc(C(=O)N2C[C@@H]3C(CC(=O)NC(C)C)[C@@H]3C2)n1` (some centres not stated): the cytotoxicity at 10 µM is -3.69%.
